Reference: ChEMBL document CHEMBL1649525, “Population pharmacokinetic analysis of colistin methanesulfonate and colistin after intravenous administration in critically ill patients with infections caused by gram-negative bacteria” (Antimicrob Agents Chemother, 2009)

Experiments:
[1] = Cmax in patient with gram-negative bacterial infection at […], iv after 15 mins; assay type: ADME, organism-based; parameters: route intravenous; settings: human, in vivo
Summary of the method: (§1)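 Critically ill ICU patients (n=18) received CMS 3 MU (240 mg) in 100 ml saline as a 15-min IV infusion every 8 h, reduced to 160 mg q8h if creatinine clearance was <50 ml/min. Venous plasma was taken predose and 15–465 min after the first and fourth infusions, then chilled and stored at −70°C. Colistin was measured by LC-MS/MS, and CMS after acid hydrolysis. Parameters came from NONMEM population modelling.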

[2] = system: Pseudomonas aeruginosa; assay: Antimicrobial activity against Pseudomonas aeruginosa by CLSI method; assay type: functional
[3] = (§2) Half life in central compartment of patient with gram-negative bacterial infection at […], iv; assay type: ADME, organism-based; parameters: route intravenous; settings: human, in vivo; summary of the method: as §1
[4] = Volume of distribution of central compartment in patient with gram-negative bacterial infection at […], iv; assay type: ADME, organism-based; parameters: route intravenous; settings: human, in vivo; summary of the method: as §1
[5] = Clearance in patient with gram-negative bacterial infection at […], iv; assay type: ADME, organism-based; parameters: route intravenous; settings: human, in vivo; summary of the method: as §1
[6] = (§3) Half life in peripheral compartment of patient with gram-negative bacterial infection at […], iv; assay type: ADME, organism-based; parameters: route intravenous; settings: human, in vivo; summary of the method: as §1
[7] = system: Pseudomonas aeruginosa; assay: Antimicrobial activity against Pseudomonas aeruginosa by EUCAST method; assay type: functional
[8] = system: Homo sapiens; assay: Intercompartmental clearance in patient with gram-negative bacterial infection at […], iv; assay type: ADME, organism-based; parameters: route intravenous; settings: in vivo; summary of the method: as §1
[9] = Drug concentration at steady state in patient with gram-negative bacterial infection at […], iv after 7 hrs; assay type: ADME, organism-based; parameters: route intravenous; settings: human, in vivo, read-out: Css; summary of the method: as §1
[10] = system: Acinetobacter baumannii; assay: Antimicrobial activity against Acinetobacter baumannii by CLSI method; assay type: functional
[11] = system: Acinetobacter baumannii; assay: Antimicrobial activity against Acinetobacter baumannii by EUCAST method; assay type: functional
[12] = system: Homo sapiens; assay: as §2; assay type: ADME, organism-based; parameters: route intravenous; settings: in vivo; summary of the method: as §1
[13] = system: Homo sapiens; assay: as §3; assay type: ADME, organism-based; parameters: route intravenous; settings: in vivo; summary of the method: as §1
[14] = system: Homo sapiens; assay: Clearance of formed compound in patient with gram-negative bacterial infection at […], iv; assay type: ADME, organism-based; parameters: route intravenous; settings: in vivo; summary of the method: as §1
[15] = system: Homo sapiens; assay: Volume of distribution of formed compound in patient with gram-negative bacterial infection at […], iv; assay type: ADME, organism-based; parameters: route intravenous; settings: in vivo; summary of the method: as §1
[16] = system: Homo sapiens; assay: Half life in patient with gram-negative bacterial infection at […], iv; assay type: ADME, organism-based; parameters: route intravenous; settings: in vivo; summary of the method: as §1

Row | Cmax [1] | MIC [2] | half-life [3] | Vd [4] | clearance [5] | half-life [6] | MIC [7] | CL [8] | concentration at 7 h [9] | MIC [10] | MIC [11] | t1/2 [12] | t1/2 [13] | CL [14] | Vd [15] | t1/2 [16] | Compound
1 | 2930 ng/mL | ≤ 2 µg/mL | 2.76 min | 13.5 L | 228 mL/min | 2.3 h | ≤ 2 µg/mL | 133 L/h | 2300 ng/mL | ≤ 2 µg/mL | ≤ 2 µg/mL | – | – | – | – | – | CCC(C)CCCCC(=O)N[C@@H](CCNCS(=O)(=O)O)C(=O)N[C@H](C(=O)N[C@@H](CCNCS(=O)(=O)O)C(=O)N[C@H]1CCNC(=O)[C@H]([C@@H](C)O)NC(=O)[C@H](CCNCS(=O)(=O)O)NC(=O)[C@H](CCNCS(=O)(=O)O)NC(=O)[C@H](CC(C)C)NC(=O)[C@@H](CC(C)C)NC(=O)[C@H](CCNCS(=O)(=O)O)NC1=O)[C@@H](C)O.CS(=O)(=O)O (stereo partly specified) [COLISTIN METHYLSULPHATE]
2 | – | – | – | – | – | – | – | – | – | – | – | 14.4 h | 14.4 h | 9.09 L/h | 189 L | 7.1 h | COLISTIN
